ChEMBL document CHEMBL1124576 (J Med Chem, 1989)

Tests used:
[1] = target: T1, Adrenergic receptor alpha-1 (Rattus norvegicus, UniProt P15823+P23944+P43140); assay: Binding affinity against alpha-1 adrenergic receptor in rat cerebral cortical membrane, determined using [3H]prazosin as the radioligand
T1 sequence (P15823 whole entry): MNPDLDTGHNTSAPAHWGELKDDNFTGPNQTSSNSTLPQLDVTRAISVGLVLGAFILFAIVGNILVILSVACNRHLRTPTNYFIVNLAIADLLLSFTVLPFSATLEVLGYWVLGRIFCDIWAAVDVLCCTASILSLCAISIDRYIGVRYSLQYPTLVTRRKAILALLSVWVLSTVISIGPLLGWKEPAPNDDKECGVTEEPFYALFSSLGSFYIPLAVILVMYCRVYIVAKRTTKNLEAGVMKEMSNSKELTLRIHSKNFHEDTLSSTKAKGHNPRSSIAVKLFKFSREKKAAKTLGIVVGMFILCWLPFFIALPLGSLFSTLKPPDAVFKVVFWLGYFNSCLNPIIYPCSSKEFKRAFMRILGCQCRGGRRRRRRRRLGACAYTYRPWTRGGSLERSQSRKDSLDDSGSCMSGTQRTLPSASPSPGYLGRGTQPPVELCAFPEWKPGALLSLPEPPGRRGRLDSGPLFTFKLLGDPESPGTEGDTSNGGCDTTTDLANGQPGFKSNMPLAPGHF
T1 sequence (P23944 whole entry): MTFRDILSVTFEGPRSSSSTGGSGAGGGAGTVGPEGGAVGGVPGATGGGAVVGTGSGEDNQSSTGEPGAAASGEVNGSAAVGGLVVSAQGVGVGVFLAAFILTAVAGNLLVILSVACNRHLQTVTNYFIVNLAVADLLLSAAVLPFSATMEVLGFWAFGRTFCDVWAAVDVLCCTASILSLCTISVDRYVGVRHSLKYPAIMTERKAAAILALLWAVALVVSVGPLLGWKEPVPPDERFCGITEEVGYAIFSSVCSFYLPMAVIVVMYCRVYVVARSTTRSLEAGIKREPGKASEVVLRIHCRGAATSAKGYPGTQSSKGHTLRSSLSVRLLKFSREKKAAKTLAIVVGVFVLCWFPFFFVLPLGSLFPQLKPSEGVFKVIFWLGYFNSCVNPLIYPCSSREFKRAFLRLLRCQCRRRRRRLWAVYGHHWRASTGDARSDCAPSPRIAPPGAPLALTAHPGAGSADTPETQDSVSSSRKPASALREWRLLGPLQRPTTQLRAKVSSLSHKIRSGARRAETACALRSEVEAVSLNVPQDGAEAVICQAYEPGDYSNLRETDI
T1 sequence (P43140 whole entry): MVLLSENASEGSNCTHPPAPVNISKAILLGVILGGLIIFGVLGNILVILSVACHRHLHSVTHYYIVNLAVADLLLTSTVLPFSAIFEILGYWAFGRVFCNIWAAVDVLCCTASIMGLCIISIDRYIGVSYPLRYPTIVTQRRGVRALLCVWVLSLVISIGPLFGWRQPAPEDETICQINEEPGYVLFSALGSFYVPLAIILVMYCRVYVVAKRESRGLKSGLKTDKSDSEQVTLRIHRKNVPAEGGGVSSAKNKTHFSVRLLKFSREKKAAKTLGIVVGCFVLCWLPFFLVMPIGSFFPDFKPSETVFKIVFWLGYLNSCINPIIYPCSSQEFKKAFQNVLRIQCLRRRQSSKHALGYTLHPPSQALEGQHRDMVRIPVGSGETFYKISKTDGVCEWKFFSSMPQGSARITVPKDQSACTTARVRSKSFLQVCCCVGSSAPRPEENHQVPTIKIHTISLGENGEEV

[2] = target: T2, Adrenergic receptor alpha-2 (Rattus norvegicus, UniProt P22086+P19328+P22909); assay: Binding affinity against alpha-2 adrenergic receptor in rat cerebral cortical membrane, determined using [3H]- yohimbine as the radioligand.
T2 sequence (P22086 whole entry): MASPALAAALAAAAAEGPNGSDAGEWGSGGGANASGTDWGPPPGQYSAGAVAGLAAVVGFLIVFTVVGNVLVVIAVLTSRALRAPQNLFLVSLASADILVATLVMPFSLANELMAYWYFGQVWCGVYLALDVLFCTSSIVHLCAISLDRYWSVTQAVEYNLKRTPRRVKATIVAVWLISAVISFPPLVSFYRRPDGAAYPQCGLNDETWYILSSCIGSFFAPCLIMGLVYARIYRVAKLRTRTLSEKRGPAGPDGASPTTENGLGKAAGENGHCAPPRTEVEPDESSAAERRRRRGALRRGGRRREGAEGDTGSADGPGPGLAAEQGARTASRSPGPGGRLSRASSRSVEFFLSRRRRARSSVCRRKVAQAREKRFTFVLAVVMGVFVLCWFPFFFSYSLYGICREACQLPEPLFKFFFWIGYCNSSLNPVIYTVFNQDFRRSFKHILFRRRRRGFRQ
T2 sequence (P19328 whole entry): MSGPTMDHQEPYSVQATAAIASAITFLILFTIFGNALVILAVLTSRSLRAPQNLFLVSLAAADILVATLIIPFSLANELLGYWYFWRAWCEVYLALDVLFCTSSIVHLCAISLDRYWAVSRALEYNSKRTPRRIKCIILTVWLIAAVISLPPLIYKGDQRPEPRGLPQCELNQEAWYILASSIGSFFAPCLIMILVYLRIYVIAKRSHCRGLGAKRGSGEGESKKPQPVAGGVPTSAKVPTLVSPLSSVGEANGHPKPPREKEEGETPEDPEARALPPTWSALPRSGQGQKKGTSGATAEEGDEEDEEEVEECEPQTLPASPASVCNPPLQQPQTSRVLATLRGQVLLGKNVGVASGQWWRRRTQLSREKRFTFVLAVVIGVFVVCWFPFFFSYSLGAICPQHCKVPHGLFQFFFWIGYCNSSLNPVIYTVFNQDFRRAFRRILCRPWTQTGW
T2 sequence (P22909 whole entry): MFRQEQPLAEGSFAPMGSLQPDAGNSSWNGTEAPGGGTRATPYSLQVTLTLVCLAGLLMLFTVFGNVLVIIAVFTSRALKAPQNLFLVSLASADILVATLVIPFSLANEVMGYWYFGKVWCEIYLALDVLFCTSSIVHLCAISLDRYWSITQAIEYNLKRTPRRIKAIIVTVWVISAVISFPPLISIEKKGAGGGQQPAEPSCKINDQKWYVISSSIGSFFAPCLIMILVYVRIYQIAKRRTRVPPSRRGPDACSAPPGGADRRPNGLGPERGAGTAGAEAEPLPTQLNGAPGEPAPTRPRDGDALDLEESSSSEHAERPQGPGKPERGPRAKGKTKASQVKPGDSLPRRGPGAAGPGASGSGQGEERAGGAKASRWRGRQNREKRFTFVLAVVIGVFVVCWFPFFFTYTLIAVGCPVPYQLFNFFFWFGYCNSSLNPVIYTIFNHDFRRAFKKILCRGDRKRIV

Oryctolagus cuniculus = species: Oryctolagus cuniculus; assay: Inhibition of phenylephrine-induced contraction of the rabbit aorta as a measure of functional alpha-1-adrenoceptor antagonism; conditions: read-out: pA2 (converted)
In short: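 Rabbit aorta contracted with phenylephrine; alpha1 antagonism read as reversal of the contraction, expressed as pA2. Means of at least three separate determinations.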

Rattus norvegicus [3] = assay: Beta-adrenoceptor binding density by administering 0.5 mg/kg (once daily for 14 days) in rats; format: functional
In short: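 Rats dosed 0.5 mg/kg once daily for 14 days. Cortical beta-adrenoceptor density measured as Bmax, fmol [3H]dihydroalprenolol bound per mg protein, and compared with untreated controls.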

Rattus norvegicus [4] = assay: Reversal clonidine-induced mydriasis in rat, after oral administration; format: functional; conditions: read-out: ID50 (the source's name)
In short: (§1)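 Rats given clonidine to induce mydriasis; test agent dosed iv or orally. Pupillary diameter measured 10 min after dosing. Value is the dose […] that reduces pupil diameter to 50% of the clonidine-induced maximum. Means of five determinations, SD under 10%. Ratio is oral over iv dose.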

Rattus norvegicus [5] = assay: Reversal of clonidine-induced mydriasis in rat, after intravenous administration; format: functional; conditions: read-out: ID50 (the source's name); in short: as §1
[6] = ratio of Oral and Intravenous inhibitory concentrations against reversal of clonidine-induced Mydriasis in rat was evaluated; format: functional; in short: as §1
[7] = Antilog of pKi [3H]yohimbine minus PKi [3H]-prazosin was expressed as selectivity
[8] = Antilog of pA2 (Uk14304) minus PA2 (Phenylephrine) was expressed as selectivity; format: functional
In short: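 Guinea pig ileum contracted by field stimulation; alpha2 antagonism read as reversal of the inhibitory effect of UK-14304 on the contraction, expressed as pA2. Selectivity index is the antilog of pA2 (UK-14304) minus pA2 (phenylephrine). Means of at least three separate determinations.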

[9] = target: Adrenergic receptor alpha-2 (Cavia porcellus); assay: Ability to reverse inhibitory effects of UK-14304 on the contraction of guinea pig ileum as a measure of alpha-2 adrenergic receptor antagonism.
[10] = Antilog of pKi [3H]-yohimbine minus pKi [3H]prazosin.

Row | SMILES | Log Ki [1] | Log Ki [2] | Kb (Oryctolagus cuniculus) | Bmax (Rattus norvegicus [3]) | ED50 (Rattus norvegicus [4]) | ED50 (Rattus norvegicus [5]) | Ratio [6] | Selectivity [7] | Selectivity [8] | pA2 [9] | Selectivity [10]
1 | COc1ccc2c(c1)CCN1C[C@H]3CCCN(S(C)(=O)=O)[C@@H]3C[C@@H]21 | -5.29 | -9.45 | 794 nM | 57 fmol/mg | 0.095 mg/kg | 0.0065 mg/kg | 14.6 | 15000 | 4000 | 9.7 | –
2 | c1ccc2c(c1)OCC(C1=NCCN1)O2 (stereo unspecified) [IDAZOXAN] | – | – | – | – | 1.2 mg/kg | 0.017 mg/kg | – | – | – | – | –
3 | COc1ccc2c(c1)CCN1C[C@@H]3CCCN(S(C)(=O)=O)[C@H]3C[C@H]21 | > -5 | -6.32 | 10000 nM | – | > 10 mg/kg | > 10 mg/kg | – | > 50 | – | 6.5 | > 50
4 | COC(=O)[C@@H]1[C@H]2C[C@H]3c4[nH]c5ccccc5c4CCN3C[C@@H]2CC[C@@H]1O [YOHIMBINE] | – | – | – | – | 2.8 mg/kg | 0.185 mg/kg | – | – | – | – | –
5 | COc1ccc2c(c1)CCN1CC3CCCN(S(C)(=O)=O)C3CC21 (stereo unspecified) | -4.99 | -9.18 | > 1000 nM | – | 0.21 mg/kg | 0.013 mg/kg | 16.2 | 15000 | > 4000 | 9.7 | –
